Data: ChEMBL document CHEMBL4004807 (J Med Chem, 2017)
The source made the active and inactive calls. The calls are words filed in the database; no cut-off is given here.

Tests used:
[1] = Selectivity ratio of EC50 for recombinant rat IP receptor expressed in CHO-K1 cells to EC50 for recombinant human IP receptor expressed in CHO-K1 cells; assay type: cell-based
[2] = target: T1, Prostacyclin receptor (Homo sapiens, UniProt P43119); assay: Ratio of IC50 for IP receptor in human primary platelets to EC50 for recombinant human IP receptor expressed in CHO-K1 cells; assay type: cell-based
[3] = target: Prostacyclin receptor (Rattus norvegicus, UniProt P43253); assay: Agonist activity at recombinant rat IP receptor expressed in CHO-K1 cells assessed as increase in intracellular cAMP level after 1 hr incubation by HTRF method; assay type: functional, cell-based
Procedure, shortened: (§1)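 CHO-K1 clonal lines stably expressing IP at minimal levels; cells in PBS with 1 mM IBMX and 0.2% BSA, 200 000 cells/mL. 10-point, 5-fold DMSO serial dilution, top 10 μM; 1 h at room temperature, then HTRF cAMP-D2 and cryptate reagents in lysis buffer, 1 h, time-resolved fluorescence.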

[4] = target: T2, Prostaglandin D2 receptor (Homo sapiens, UniProt Q13258); assay: Agonist activity at recombinant human DP1 receptor expressed in CHO-K1 cells assessed as increase in intracellular cAMP level after 1 hr incubation by HTRF method; assay type: functional, cell-based
T2 sequence (Q13258 whole entry): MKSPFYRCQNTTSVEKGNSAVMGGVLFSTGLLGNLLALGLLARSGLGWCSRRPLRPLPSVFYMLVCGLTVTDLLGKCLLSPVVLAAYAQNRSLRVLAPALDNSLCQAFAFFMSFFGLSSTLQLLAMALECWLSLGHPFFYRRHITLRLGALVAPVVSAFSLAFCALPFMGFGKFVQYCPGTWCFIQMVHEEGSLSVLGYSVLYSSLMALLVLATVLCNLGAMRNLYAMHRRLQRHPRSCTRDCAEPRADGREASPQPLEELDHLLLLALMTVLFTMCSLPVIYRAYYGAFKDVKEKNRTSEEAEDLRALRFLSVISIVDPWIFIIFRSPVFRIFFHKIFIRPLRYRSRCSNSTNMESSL
Procedure, shortened: (§2)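 CHO-K1 clonal line stably expressing DP1 at minimal level; HTRF cAMP assay, 1 h incubation at room temperature, time-resolved fluorescence read-out.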

[5] = target: T1, Prostacyclin receptor; assay: Agonist activity at recombinant human IP receptor expressed in CHO-K1 cells assessed as increase in intracellular cAMP level after 1 hr incubation by HTRF method; assay type: functional, cell-based; procedure, shortened: as §1
[6] = target: T1, Prostacyclin receptor; assay: Intrinsic activity at recombinant human IP receptor expressed in CHO-K1 cells assessed as increase in intracellular cAMP level at 10 uM after 1 hr incubation by HTRF method relative to iloprost; assay type: functional, cell-based
Procedure, shortened: (§3)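 Stably transfected CHO-K1 clones with receptor expression kept minimal to avoid receptor reserve. Cells at 200 000/mL in PBS with 1 mM IBMX and 0.2% BSA. 10-point 5-fold dilution series, top 10 μM, tested in triplicate plates, 1 h at room temperature. HTRF cAMP read by time-resolved fluorescence.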

[7] = Half life in rat microsomes; assay type: ADME, Microsome
[8] = target: T3, Prostaglandin D2 receptor (Homo sapiens) (UniProt Q13258); assay: Intrinsic activity at recombinant human DP1 receptor expressed in CHO-K1 cells assessed as increase in intracellular cAMP level after 1 hr incubation by HTRF method relative to prostaglandin D2; assay type: functional, cell-based; procedure, shortened: as §2
T3 sequence (whole entry): T2 sequence (Q13258 whole entry)

[9] = Half life in human microsomes; assay type: ADME, Microsome
[10] = target: Prostacyclin receptor (Rattus norvegicus) (UniProt P43253); assay: Intrinsic activity at recombinant rat IP receptor expressed in CHO-K1 cells assessed as increase in intracellular cAMP level at 10 uM after 1 hr incubation by HTRF method relative to iloprost; assay type: functional, cell-based; procedure, shortened: as §3
[11] = Total clearance in Sprague-Dawley rat plasma at 2 mg/kg, iv or 10 mg/kg, po; assay type: ADME, organism-based
[12] = system: Rattus norvegicus; assay: AUC (0 to infinity) in Sprague-Dawley rat at 10 mg/kg, po; assay type: ADME, organism-based; parameters: dose 10 mg/kg, route oral, time infinity; conditions: in vivo
Procedure, shortened: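 Sprague-Dawley rats, single oral dose of 10.0 mg/kg; AUC0-inf from plasma concentrations.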

[13] = Volume of distribution at steady state in Sprague-Dawley rat at 2 mg/kg, iv or 10 mg/kg, po; assay type: ADME, organism-based; conditions: in vivo
[14] = system: Plasma; assay: Drug level in bile-duct cannulated rat plasma treated with 2-(((1r,4r)-4-(((4-chlorophenyl)(phenyl)carbamoyloxy)methyl)cyclohexyl)methoxy)acetic acid; assay type: ADME, cell-free
[15] = target: Prostaglandin E2 receptor EP2 subtype (Homo sapiens) (UniProt P43116); assay: Agonist activity at recombinant human EP2 receptor expressed in CHO-K1 cells assessed as increase in intracellular cAMP level up to 10 uM after 1 hr incubation by HTRF method; assay type: functional, cell-based
[16] = target: Prostaglandin E2 receptor EP4 subtype (Homo sapiens) (UniProt P35408); assay: Agonist activity at recombinant human EP4 receptor expressed in CHO-K1 cells assessed as increase in intracellular cAMP level up to 10 uM after 1 hr incubation by HTRF method; assay type: functional, cell-based
[17] = system: Rattus norvegicus; assay: Inhibition of right ventricle hypertrophic response in Sprague-Dawley rat monocrotaline model of pulmonary arterial hypertension assessed as reduction of MCT-induced increase in ratio of right ventricular weight to left ventricle plus septum weight administered via oral gavage twice daily for 21 consecutive days starting 24 hrs after monocrotaline challenge; assay type: functional
Procedure, shortened: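 Male rats given 60 mg/kg monocrotaline sc on day 1 (sham: saline) under 30 mg/kg ip pentobarbital; from next day for 20 days dosed by oral gavage twice daily at 10 or 30 mg/kg in 20% HPBCD in saline (vehicle control). Day 21: RV/(LV+S) weights; mPAP via catheter under 60 mg/kg pentobarbital (30 mg/kg group, n = 5); H&E lung sections, 5 animals/group.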

[18] = target: T1, Prostacyclin receptor; assay: Agonist activity at IP receptor in PAH patient-derived primary pulmonary arterial smooth muscle cells assessed as induction of cAMP levels after 1 hr by HTRF method; assay type: functional
[19] = target: T4, Prostaglandin E2 receptor EP3 subtype (Homo sapiens, UniProt P43115); assay: Agonist activity at recombinant human EP3v6 receptor expressed in melanophores assessed as induction of pigment redistribution up to 10 uM after 90 mins; conditions: 1.5 h
T4 sequence (P43115 whole entry): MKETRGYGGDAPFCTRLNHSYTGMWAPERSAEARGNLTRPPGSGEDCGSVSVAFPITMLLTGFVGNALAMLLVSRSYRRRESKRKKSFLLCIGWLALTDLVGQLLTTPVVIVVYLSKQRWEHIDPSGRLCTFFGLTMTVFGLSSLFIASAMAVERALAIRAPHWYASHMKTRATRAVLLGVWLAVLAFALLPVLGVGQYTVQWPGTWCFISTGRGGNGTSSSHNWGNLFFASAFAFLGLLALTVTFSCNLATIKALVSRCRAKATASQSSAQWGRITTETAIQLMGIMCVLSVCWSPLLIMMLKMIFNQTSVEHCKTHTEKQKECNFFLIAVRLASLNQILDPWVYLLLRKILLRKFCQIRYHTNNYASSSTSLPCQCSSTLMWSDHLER
Procedure, shortened: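 Melanophores electroporated with 20 μg human EP3v6 plasmid per 400 μL cells, grown 48 h at 27 °C. Assay buffer 0.7× PBS pH 7.3 with 20 nM melatonin to aggregate pigment, 90 min at room temperature, 650 nm baseline; compounds added (10-point, 5-fold dilutions, top 10 μM final), 90 min room temperature, absorbance reread.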

T1 sequence (P43119 whole entry): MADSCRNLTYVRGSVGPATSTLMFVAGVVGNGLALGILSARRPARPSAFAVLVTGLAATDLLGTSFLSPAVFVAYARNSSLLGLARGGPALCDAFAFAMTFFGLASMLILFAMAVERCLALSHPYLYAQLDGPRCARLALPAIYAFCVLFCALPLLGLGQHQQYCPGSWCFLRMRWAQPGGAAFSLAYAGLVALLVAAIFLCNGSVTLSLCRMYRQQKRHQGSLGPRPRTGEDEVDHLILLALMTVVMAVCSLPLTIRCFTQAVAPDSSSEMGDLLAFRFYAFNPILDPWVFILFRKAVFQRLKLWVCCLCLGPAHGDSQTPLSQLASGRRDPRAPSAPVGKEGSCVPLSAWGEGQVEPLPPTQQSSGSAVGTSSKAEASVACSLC
Prostaglandin E2 receptor EP2 subtype (Homo sapiens), sequence (P43116 whole entry): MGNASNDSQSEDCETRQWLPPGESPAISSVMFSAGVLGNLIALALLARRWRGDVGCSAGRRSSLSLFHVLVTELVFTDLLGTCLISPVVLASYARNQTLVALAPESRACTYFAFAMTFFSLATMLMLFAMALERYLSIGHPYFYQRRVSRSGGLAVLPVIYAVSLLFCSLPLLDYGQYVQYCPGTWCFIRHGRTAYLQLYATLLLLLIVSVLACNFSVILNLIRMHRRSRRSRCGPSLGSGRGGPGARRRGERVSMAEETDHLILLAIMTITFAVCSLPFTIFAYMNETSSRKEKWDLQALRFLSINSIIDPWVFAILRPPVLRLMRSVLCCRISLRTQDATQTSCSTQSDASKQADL
Prostaglandin E2 receptor EP4 subtype (Homo sapiens), sequence (P35408 whole entry): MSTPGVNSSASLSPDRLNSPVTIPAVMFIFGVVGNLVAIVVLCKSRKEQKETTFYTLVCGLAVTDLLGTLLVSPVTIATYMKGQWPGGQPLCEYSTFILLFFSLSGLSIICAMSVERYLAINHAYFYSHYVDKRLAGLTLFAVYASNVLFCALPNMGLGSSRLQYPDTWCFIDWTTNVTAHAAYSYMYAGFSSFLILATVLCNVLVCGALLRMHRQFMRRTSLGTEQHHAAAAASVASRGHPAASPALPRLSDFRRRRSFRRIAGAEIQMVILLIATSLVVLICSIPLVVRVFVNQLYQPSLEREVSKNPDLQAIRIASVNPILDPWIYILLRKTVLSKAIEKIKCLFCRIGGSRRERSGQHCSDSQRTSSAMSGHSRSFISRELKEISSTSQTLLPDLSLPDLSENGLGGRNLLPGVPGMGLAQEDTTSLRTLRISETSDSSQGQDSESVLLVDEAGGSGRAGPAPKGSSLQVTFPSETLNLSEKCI
Prostacyclin receptor (Rattus norvegicus, UniProt P43253), sequence (P43253 whole entry): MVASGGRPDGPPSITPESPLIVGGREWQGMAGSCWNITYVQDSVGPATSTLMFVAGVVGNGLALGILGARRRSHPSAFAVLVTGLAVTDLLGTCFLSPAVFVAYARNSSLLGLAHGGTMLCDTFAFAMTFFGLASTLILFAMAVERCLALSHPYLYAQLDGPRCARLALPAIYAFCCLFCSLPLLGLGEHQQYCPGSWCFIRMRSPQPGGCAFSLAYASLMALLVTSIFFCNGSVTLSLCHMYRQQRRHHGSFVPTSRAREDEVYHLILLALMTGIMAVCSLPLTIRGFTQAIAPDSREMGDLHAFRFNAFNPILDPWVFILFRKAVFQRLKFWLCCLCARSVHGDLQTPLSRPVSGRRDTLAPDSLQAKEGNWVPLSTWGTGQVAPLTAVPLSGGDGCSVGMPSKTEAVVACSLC
Prostacyclin receptor (Rattus norvegicus), sequence (P43253 whole entry): as above

## O=C(O)COC[C@H]1CC[C@H](COC(=O)N(c2ccc(F)cc2)c2cccc(F)c2)CC1
[1]
  Ratio EC50: 10 to 30
[2]
  Ratio IC50/EC50: 2 to 10

## O=C(O)COC[C@H]1CC[C@@H](COC(=O)N(c2ccccc2)c2cccc(F)c2)CC1
[1]
  Ratio EC50: 10 to 30
[2]
  Ratio IC50/EC50: 2 to 10

## CC(C)N(CCCCOCC(=O)NS(C)(=O)=O)c1cnc(-c2ccccc2)c(-c2ccccc2)n1 [SELEXIPAG]
[3]
  EC50: 200 nM
[4]
  EC50: 100 nM
[5]
  EC50: 6 nM
[1]
  Ratio EC50: 10 to 30
[2]
  Ratio IC50/EC50: 2 to 10

## O=C(O)COC[C@H]1CC[C@@H](COC(=O)N(c2ccccc2)c2cccc(Cl)c2)CC1
[6]
  Intrinsic activity: 80%
[7]
  half-life: > 1 h
[8]
  Intrinsic activity: 30%
[9]
  half-life: > 1 h
[10]
  Intrinsic activity: 88%

## O=C(O)COC[C@H]1CC[C@H](COC(=O)N(c2ccccc2)c2ccc(F)c(Cl)c2)CC1
[1]
  Ratio EC50: 10 to 30
[2]
  Ratio IC50/EC50: 2 to 10

## O=C(O)COC[C@H]1CC[C@@H](COC(=O)N(c2ccccc2)c2ccccc2)CC1
[1]
  Ratio EC50: 10 to 30
[2]
  Ratio IC50/EC50: 2 to 10

## COc1ccc(N(C(=O)OC[C@H]2CC[C@H](COCC(=O)O)CC2)c2cccc(F)c2)cc1
[1]
  Ratio EC50: 10 to 30
[2]
  Ratio IC50/EC50: 2 to 10

## O=C(O)COC[C@H]1CC[C@H](COC(=O)N(c2ccccc2)c2ccccc2)CC1
[1]
  Ratio EC50: 10 to 30
[2]
  Ratio IC50/EC50: 2 to 10

## O=C(O)COC[C@H]1CC[C@H](COC(=O)N(c2cccc(F)c2)c2ccc(Cl)c(F)c2)CC1
[1]
  Ratio EC50: 10 to 30
[2]
  Ratio IC50/EC50: 2 to 10

## O=C(O)COC[C@H]1CC[C@H](COC(=O)N(c2ccccc2)c2ccc(F)cc2)CC1
[11]
  clearance: 30 mL/min/kg
[12]
  AUC: 7900 ng·h/mL
[13]
  Vd: 6.2 L/kg
[1]
  Ratio EC50: 10 to 30
[2]
  Ratio IC50/EC50: 2 to 10

## COc1ccc(N(C(=O)OC[C@H]2CC[C@@H](COCC(=O)O)CC2)c2ccccc2)cc1
[1]
  Ratio EC50: 10 to 30
[2]
  Ratio IC50/EC50: 2 to 10

## COc1ccc(N(C(=O)OC[C@H]2CC[C@H](COCC(=O)O)CC2)c2ccccc2)cc1
[11]
  clearance: 56.7 mL/min/kg
[12]
  AUC: 3400 ng·h/mL
[13]
  Vd: 0.71 L/kg
[1]
  Ratio EC50: 10 to 30
[2]
  Ratio IC50/EC50: 2 to 10

## O=C(COC[C@H]1CC[C@H](COC(=O)N(c2ccc(O)cc2)c2ccc(Cl)cc2)CC1)NCCS(=O)(=O)O
[14]
  Drug metabolism: Metabolite_Detected

## COc1cccc(N(C(=O)OC[C@H]2CC[C@H](COCC(=O)O)CC2)c2ccccc2)c1
[12]
  AUC: 1900 ng·h/mL
[13]
  Vd: 6.3 L/kg
[1]
  Ratio EC50: 10 to 30
[2]
  Ratio IC50/EC50: 2 to 10

## O=C(O)COC[C@H]1CC[C@H](COC(=O)N(c2ccccc2)c2ccc(Cl)c(F)c2)CC1
[11]
  clearance: 13.3 mL/min/kg
[12]
  AUC: 2600 ng·h/mL
[13]
  Vd: 3.5 L/kg
[1]
  Ratio EC50: 10 to 30
[2]
  Ratio IC50/EC50: 2 to 10

## Cc1ccc(N(C(=O)OC[C@H]2CC[C@H](COCC(=O)O)CC2)c2ccccc2)cc1
[1]
  Ratio EC50: 10 to 30
[2]
  Ratio IC50/EC50: 2 to 10

## O=C(O)COC[C@H]1CC[C@H](COC(=O)N(c2ccccc2)c2cccc(F)c2)CC1
[15]
  Activity: inactive
[16]
  Activity: inactive
[11]
  clearance: 20 mL/min/kg
[17]
  inhibition: Dose-dependent effect
[12]
  AUC: 7900 ng·h/mL
[13]
  Vd: 2.74 L/kg
[1]
  Ratio EC50: 10 to 30
[2]
  Ratio IC50/EC50: 2 to 10
[18]
  Activity: Active
[19]
  Activity: Active

## CC#CCC(C)[C@H](O)/C=C/[C@@H]1[C@H]2C/C(=C/CCCC(=O)O)C[C@H]2C[C@H]1O (stereo not given in full) [ILOPROST]
[19]
  Activity: Active

## CC(C)N(CCCCOCC(=O)O)c1cnc(-c2ccccc2)c(-c2ccccc2)n1
[18]
  Activity: Active

## O=C(O)COC[C@H]1CC[C@H](COC(=O)N(c2ccccc2)c2ccc(F)c(F)c2)CC1
[11]
  clearance: 10 mL/min/kg
[12]
  AUC: 4500 ng·h/mL
[13]
  Vd: 1.1 L/kg
[1]
  Ratio EC50: 10 to 30
[2]
  Ratio IC50/EC50: 2 to 10

## O=C(O)COC[C@H]1CC[C@H](COC(=O)N(c2ccc(O)cc2)c2ccc(Cl)cc2)CC1
[14]
  Drug metabolism: Metabolite_Detected

## O=C(O)COC[C@H]1CC[C@H](COC(=O)N(c2ccc(F)cc2)c2ccc(F)cc2)CC1
[1]
  Ratio EC50: 10 to 30
[2]
  Ratio IC50/EC50: 2 to 10

## O=C(O)COC[C@H]1CC[C@H](COC(=O)N(c2ccc(Cl)cc2)c2cccc(F)c2)CC1
[1]
  Ratio EC50: 10 to 30
[2]
  Ratio IC50/EC50: 2 to 10
